Experimental data from ChEMBL document CHEMBL5338787, “Discovery of Novel Bruton's Tyrosine Kinase PROTACs with Enhanced Selectivity and Cellular Efficacy” (J Med Chem, 2023).
Calls of active or inactive are those of the source. The rule behind the calls is not given here.

Legend:
MINO = assay: Induction of apoptosis in human MINO cells measured after 48 hrs by Annexin-V/propidium iodide staining based flow cytometric analysis; format: functional, cell-based; conditions: dose 0.15-3000 nM
Outline: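 Cells plated at 2 × 10^6 per well and treated 48 h at 3,000–0.15 nM (3-fold dilutions) or 1% DMSO. Harvested, washed in cold PBS, stained with Annexin V Alexa Fluor 488/propidium iodide, analysed by flow cytometry for % live, apoptotic and necrotic cells. Mean of two independent experiments.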

[1] = molecular target: T1, Protein cereblon/Tyrosine-protein kinase BTK (Homo sapiens, UniProt Q06187+Q96SW2); assay: PROTAC activity at BTK/CRBN protein protein interaction in human JeKo-1 cell assessed as degradation of BTK incubated for 17 hrs measured by Western blot analysis relative to control; format: cell-based
Outline: (§1)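 Ramos or JeKo-1 cells (2 × 10^6 per well) were exposed for 17 h to 3000–0.15 nM PROTAC in 3-fold steps. Cells were lysed and analysed by western blot, with BTK normalised to β-actin. DC50 and Dmax come from the dose-response; DC50 is the mean ± SD of two independent experiments.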
Target sequence in this assay (Q06187 2-659 limits assumed): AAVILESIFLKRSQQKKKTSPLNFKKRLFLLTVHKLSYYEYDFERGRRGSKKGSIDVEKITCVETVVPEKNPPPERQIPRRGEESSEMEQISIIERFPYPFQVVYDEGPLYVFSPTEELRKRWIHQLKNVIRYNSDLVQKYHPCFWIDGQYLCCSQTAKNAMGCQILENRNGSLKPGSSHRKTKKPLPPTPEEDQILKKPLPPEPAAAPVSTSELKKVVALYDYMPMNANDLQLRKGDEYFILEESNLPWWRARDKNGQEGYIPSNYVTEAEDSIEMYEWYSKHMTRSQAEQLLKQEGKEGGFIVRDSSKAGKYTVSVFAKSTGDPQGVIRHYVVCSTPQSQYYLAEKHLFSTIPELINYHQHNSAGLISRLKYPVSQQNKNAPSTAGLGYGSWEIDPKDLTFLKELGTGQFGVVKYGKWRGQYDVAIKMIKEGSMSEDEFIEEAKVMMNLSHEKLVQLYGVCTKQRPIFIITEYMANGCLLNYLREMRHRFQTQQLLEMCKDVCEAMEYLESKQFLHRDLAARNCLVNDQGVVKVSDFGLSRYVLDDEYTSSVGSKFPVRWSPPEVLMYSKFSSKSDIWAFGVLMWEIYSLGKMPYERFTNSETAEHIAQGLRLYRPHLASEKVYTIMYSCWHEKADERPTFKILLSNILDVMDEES
Target sequence in this assay (Q96SW2 whole entry partner): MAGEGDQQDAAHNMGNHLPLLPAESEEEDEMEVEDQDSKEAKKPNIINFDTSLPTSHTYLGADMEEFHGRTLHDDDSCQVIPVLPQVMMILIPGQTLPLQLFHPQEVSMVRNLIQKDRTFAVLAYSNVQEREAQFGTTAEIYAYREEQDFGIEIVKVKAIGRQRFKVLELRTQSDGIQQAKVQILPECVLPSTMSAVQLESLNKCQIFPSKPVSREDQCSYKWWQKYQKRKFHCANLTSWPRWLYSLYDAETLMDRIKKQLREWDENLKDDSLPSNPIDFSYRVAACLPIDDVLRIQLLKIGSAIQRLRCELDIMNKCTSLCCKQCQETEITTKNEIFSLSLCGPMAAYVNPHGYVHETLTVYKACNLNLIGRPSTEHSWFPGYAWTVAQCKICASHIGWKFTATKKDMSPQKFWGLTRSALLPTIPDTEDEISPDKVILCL

[2] = molecular target: T1, Protein cereblon/Tyrosine-protein kinase BTK; assay: PROTAC activity at BTK/CRBN protein protein interaction in human JeKo-1 cell assessed as degradation of BTK incubated for 17 hrs measured by Western blot analysis; format: cell-based; outline: as §1
Target sequence in this assay (Q06187 whole entry): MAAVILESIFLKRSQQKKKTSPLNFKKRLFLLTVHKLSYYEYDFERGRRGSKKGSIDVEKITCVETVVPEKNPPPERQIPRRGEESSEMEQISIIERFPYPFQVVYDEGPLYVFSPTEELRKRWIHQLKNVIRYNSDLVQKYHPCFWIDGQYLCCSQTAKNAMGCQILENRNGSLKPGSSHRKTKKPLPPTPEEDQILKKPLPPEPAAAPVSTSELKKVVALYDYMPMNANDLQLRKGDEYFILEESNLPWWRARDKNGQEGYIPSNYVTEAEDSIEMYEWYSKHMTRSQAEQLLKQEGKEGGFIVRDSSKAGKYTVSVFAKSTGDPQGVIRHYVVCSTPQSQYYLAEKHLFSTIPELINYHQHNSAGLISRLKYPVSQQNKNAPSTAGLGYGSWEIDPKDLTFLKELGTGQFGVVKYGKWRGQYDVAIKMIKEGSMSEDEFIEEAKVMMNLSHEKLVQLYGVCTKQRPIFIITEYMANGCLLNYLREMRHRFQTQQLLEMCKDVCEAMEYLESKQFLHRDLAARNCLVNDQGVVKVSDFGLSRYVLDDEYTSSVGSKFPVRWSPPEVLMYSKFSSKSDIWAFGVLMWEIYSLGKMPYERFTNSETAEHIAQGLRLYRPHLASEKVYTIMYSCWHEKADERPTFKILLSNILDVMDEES
Target sequence in this assay (Q96SW2 whole entry): as the sequence (Q96SW2 whole entry partner) above

[3] = molecular target: T1, Protein cereblon/Tyrosine-protein kinase BTK; assay: PROTAC activity at BTK/CRBN protein protein interaction in human Ramos cell assessed as degradation of BTK incubated for 17 hrs measured by Western blot analysis relative to control; format: cell-based; outline: as §1
Target sequence in this assay (Q06187 2-659 limits assumed): as the sequence (Q06187 2-659 limits assumed) above
Target sequence in this assay (Q96SW2 whole entry partner): as the sequence (Q96SW2 whole entry partner) above

[4] = molecular target: T1, Protein cereblon/Tyrosine-protein kinase BTK; assay: PROTAC activity at BTK/CRBN protein protein interaction in human Ramos cell assessed as degradation of BTK incubated for 17 hrs measured by Western blot analysis; format: cell-based; outline: as §1
Target sequence in this assay (Q06187 whole entry): as the sequence (Q06187 whole entry) above
Target sequence in this assay (Q96SW2 whole entry): as the sequence (Q96SW2 whole entry partner) above

[5] = molecular target: Tyrosine-protein kinase CSK (Homo sapiens) (UniProt P41240); assay: Degradation of CSK in human TMD8 cells by measuring protein level at 111 nM for 6 hrs using label free proteomic analysis; format: cell-based
Chain of Tyrosine-protein kinase CSK (Homo sapiens) (P41240 2-450 limits assumed): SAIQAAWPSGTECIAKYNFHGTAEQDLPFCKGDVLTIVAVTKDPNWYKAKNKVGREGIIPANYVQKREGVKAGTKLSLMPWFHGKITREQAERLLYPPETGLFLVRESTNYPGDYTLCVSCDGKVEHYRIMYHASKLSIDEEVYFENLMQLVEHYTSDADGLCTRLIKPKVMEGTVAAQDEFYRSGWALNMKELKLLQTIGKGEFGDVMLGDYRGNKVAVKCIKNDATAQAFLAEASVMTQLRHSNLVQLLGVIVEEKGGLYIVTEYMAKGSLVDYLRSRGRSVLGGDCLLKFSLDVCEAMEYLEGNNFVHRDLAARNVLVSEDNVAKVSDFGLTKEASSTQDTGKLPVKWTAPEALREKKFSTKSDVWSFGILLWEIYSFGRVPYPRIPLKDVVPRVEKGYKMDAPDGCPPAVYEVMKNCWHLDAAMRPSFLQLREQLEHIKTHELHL
Outline: (§2)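 TMD8 cells (2 × 10^6) given 111 nM or DMSO for 6 h in duplicate. Lysed in 5% SDS/50 mM TEAB pH 8.5. 200 μg protein reduced (10 mM DTT, 55 °C, 30 min), alkylated (50 mM iodoacetamide), S-Trap processed, then LC-MS/MS. Label-free matched-peptide quantitation against DMSO, human UniProt; Benjamini–Hochberg-corrected p-values.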

[6] = molecular target: Tyrosine-protein kinase FRK (Homo sapiens) (UniProt P42685); assay: Degradation of FRK in human TMD8 cells by measuring protein level at 111 nM for 6 hrs using label free proteomic analysis; format: cell-based; outline: as §2
Chain of Tyrosine-protein kinase FRK (Homo sapiens) (P42685 whole entry): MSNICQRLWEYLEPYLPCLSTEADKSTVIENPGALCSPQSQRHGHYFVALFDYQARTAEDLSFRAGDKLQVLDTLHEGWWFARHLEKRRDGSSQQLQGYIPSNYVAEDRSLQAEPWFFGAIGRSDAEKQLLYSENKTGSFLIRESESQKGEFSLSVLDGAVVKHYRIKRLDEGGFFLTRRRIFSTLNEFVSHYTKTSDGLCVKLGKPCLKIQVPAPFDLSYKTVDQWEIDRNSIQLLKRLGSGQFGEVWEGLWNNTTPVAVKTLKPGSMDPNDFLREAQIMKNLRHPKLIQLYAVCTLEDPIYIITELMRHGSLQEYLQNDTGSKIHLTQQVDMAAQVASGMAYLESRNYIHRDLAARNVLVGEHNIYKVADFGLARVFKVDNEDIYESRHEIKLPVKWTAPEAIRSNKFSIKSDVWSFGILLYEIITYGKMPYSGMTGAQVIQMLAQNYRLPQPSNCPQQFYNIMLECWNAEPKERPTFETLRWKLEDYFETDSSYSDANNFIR

[7] = molecular target: Zinc finger protein Aiolos (Homo sapiens) (UniProt Q9UKT9); assay: Degradation of IKZF3 in human TMD8 cells by measuring protein level at 111 nM for 6 hrs using label free proteomic analysis; format: cell-based; outline: as §2
Chain of Zinc finger protein Aiolos (Homo sapiens) (Q9UKT9 whole entry): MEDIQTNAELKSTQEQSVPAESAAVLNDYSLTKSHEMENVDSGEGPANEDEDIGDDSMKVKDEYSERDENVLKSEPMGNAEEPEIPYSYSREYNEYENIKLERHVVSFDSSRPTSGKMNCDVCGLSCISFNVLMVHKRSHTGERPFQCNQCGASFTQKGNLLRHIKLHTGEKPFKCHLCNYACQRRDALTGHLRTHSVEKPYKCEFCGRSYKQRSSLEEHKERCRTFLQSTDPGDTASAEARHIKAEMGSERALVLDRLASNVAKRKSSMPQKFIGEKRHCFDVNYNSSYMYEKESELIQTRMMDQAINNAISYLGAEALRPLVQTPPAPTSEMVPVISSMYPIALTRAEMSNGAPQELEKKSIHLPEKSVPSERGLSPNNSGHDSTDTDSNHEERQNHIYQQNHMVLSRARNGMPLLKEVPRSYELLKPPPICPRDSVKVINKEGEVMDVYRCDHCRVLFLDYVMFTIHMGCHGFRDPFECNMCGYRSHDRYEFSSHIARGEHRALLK

[8] = Cytotoxicity against human MINO cells incubated for 48 hrs by celltitre glo 2.0 assay; format: functional, cell-based
TMD8 = assay: Cytotoxicity against human TMD8 cells incubated for 48 hrs by celltitre glo 2.0 assay; format: functional, cell-based; conditions: TMD8, 48 h
[9] = molecular target: DNA-binding protein Ikaros (Homo sapiens) (UniProt Q13422); assay: Degradation of IKZF1 in human TMD8 cells by measuring protein level at 111 nM for 6 hrs using label free proteomic analysis; format: cell-based; outline: as §2
Chain of DNA-binding protein Ikaros (Homo sapiens) (Q13422 whole entry): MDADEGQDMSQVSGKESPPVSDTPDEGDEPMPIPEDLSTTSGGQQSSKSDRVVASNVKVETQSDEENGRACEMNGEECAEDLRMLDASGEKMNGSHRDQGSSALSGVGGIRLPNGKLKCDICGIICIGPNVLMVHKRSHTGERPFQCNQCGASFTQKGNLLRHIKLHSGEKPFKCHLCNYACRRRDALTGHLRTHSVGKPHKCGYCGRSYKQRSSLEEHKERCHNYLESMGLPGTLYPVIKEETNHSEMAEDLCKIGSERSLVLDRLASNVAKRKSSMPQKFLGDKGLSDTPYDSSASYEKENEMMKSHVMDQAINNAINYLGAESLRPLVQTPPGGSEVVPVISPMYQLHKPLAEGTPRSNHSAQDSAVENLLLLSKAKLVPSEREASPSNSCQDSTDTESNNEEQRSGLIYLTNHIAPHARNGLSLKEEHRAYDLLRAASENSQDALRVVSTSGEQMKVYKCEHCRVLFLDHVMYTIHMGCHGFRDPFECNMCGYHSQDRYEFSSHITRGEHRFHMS

[10] = molecular target: T2, Zinc finger protein 280D (Homo sapiens) (UniProt Q6N043); assay: Degradation of […] in human TMD8 cells by measuring protein level at 111 nM for 6 hrs using label free proteomic analysis; format: cell-based; outline: as §2
T2 sequence (whole entry): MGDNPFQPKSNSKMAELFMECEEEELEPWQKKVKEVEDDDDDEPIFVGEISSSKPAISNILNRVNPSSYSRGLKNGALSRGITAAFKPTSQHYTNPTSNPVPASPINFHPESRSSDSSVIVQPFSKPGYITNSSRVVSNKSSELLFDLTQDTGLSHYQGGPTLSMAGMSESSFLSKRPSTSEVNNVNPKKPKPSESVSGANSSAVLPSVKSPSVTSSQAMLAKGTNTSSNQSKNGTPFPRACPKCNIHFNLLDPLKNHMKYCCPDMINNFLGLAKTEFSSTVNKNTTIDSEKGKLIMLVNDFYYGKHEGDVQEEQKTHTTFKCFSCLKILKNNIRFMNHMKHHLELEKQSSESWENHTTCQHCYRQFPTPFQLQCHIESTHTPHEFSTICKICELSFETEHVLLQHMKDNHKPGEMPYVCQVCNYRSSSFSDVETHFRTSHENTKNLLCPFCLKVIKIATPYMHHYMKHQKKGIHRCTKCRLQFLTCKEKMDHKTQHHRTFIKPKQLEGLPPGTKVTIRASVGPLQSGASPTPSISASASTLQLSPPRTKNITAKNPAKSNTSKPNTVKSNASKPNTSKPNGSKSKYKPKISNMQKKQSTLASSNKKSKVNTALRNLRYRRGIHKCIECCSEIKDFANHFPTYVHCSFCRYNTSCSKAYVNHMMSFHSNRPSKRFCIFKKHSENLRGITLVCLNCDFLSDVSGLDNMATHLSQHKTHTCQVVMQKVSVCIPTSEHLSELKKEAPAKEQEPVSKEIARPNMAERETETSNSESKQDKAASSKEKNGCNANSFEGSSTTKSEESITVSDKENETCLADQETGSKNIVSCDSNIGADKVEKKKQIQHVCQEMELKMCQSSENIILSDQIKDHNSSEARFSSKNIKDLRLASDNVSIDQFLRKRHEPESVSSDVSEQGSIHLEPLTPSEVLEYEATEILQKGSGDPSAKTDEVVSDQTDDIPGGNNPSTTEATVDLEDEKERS

[11] = molecular target: Eukaryotic peptide chain release factor GTP-binding subunit ERF3A (Homo sapiens) (UniProt P15170); assay: Degradation of […] in human TMD8 cells by measuring protein level at 111 nM for 6 hrs using label free proteomic analysis; format: cell-based; outline: as §2
Chain of Eukaryotic peptide chain release factor GTP-binding subunit ERF3A (Homo sapiens) (P15170 whole entry): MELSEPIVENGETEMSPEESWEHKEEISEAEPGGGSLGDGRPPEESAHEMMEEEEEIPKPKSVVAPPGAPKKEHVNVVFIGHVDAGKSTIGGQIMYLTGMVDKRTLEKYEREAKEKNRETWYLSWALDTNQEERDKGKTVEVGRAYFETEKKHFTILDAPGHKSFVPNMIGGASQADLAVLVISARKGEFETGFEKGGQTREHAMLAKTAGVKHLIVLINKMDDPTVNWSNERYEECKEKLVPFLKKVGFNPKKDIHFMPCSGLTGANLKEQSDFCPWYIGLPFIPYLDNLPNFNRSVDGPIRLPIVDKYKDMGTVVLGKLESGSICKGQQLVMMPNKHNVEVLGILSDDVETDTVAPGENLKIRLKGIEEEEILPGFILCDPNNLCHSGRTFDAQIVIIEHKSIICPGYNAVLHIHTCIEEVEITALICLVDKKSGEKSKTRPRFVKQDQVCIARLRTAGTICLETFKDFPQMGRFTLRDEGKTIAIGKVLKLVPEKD

[12] = molecular target: von Hippel-Lindau disease tumor suppressor/Tyrosine-protein kinase BTK (Homo sapiens) (UniProt Q06187+P40337); assay: PROTAC activity at BTK/VHL protein protein interaction in human Ramos cell assessed as degradation of BTK incubated less than 3000 nM for 17 hrs measured by Western blot analysis
Chain of von Hippel-Lindau disease tumor suppressor/Tyrosine-protein kinase BTK (Homo sapiens) (P40337 whole entry partner): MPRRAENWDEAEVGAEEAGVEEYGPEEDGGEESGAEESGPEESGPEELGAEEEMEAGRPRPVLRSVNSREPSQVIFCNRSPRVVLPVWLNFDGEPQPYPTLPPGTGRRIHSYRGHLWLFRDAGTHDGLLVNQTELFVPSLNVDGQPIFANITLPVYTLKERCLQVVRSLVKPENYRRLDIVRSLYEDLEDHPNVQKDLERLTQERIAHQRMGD
Chain of von Hippel-Lindau disease tumor suppressor/Tyrosine-protein kinase BTK (Homo sapiens) (Q06187 2-659 limits assumed): as the sequence (Q06187 2-659 limits assumed) above

Compound | Emax [1] [%] | DC50 [2] [nM] | Emax [3] [%] | DC50 [4] [nM] | also measured
Nc1cccc2c1C(=O)N(C1CCC(=O)NC1=O)C2=O (centres undefined) | – | – | – | – | Activity (MINO): Dose-Dependent Effect
Cn1cc(-c2ccnc(N3CCn4c(cc5c4CC(C)(C)C5)C3=O)c2CO)cc(Nc2ccc(N3CCN(C(=O)CCCCCCOCCOCC(=O)Nc4cccc5c4C(=O)N(C4CCC(=O)NC4=O)C5=O)CC3)cn2)c1=O (centres undefined) | 98.8 | 7.2 | 98.3 | 4 | –
C[C@H]1CN(C(=O)CCCCCCNc2cccc3c2C(=O)N(C2CCC(=O)NC2=O)C3=O)CCN1c1ccc(Nc2cc(-c3ccnc(N4CCn5c(cc6c5CC(C)(C)C6)C4=O)c3CO)cn(C)c2=O)nc1 (some centres undefined) | 97 | 3.3 | 95 | 3.2 | –
Nc1ncnc2c1c(-c1ccc(Oc3ccccc3)cc1)nn2[C@@H]1CCCN(C(=O)c2cn(CCOCCOCCOCCNc3cccc4c3C(=O)N(C3CCC(=O)NC3=O)C4=O)nn2)C1 (some centres undefined) | – | – | – | – | Activity [5]: Active; Activity [6]: Active; Activity [7]: Active; IC50 [8]: 10.4 nM; IC50 (TMD8): 15 nM; Activity [9]: Active; Activity [10]: Active; Activity [11]: inactive
C[C@H]1CN(C(=O)CCCCCCCCCNc2cccc3c2C(=O)N(C2CCC(=O)NC2=O)C3=O)CCN1c1ccc(Nc2cc(-c3ccnc(N4CCn5c(cc6c5CC(C)(C)C6)C4=O)c3CO)cn(C)c2=O)nc1 (some centres undefined) | 97.1 | 32.1 | 94 | 31.2 | –
C[C@H]1CN(C(=O)CCCNc2cccc3c2C(=O)N(C2CCC(=O)NC2=O)C3=O)CCN1c1ccc(Nc2cc(-c3ccnc(N4CCn5c(cc6c5CC(C)(C)C6)C4=O)c3CO)cn(C)c2=O)nc1 (some centres undefined) | 97.4 | 1 | 95.7 | 0.9 | –
Cc1ncsc1-c1ccc(CNC(=O)[C@@H]2C[C@@H](O)CN2C(=O)[C@@H](NC(=O)COCCOCCCCCCC(=O)N2CCN(c3ccc(Nc4cc(-c5ccnc(N6CCn7c(cc8c7CC(C)(C)C8)C6=O)c5CO)cn(C)c4=O)nc3)[C@@H](C)C2)C(C)(C)C)cc1 | – | – | – | – | Activity [12]: inactive
C[C@H]1CN(CCCCCCOCCOCC(=O)Nc2cccc3c2C(=O)N(C2CCC(=O)NC2=O)C3=O)CCN1c1ccc(Nc2cc(-c3ccnc(N4CCn5c(cc6c5CC(C)(C)C6)C4=O)c3CO)cn(C)c2=O)nc1 (some centres undefined) | 96.9 | 9.7 | 95.6 | 7 | –
Cn1cc(-c2ccnc(N3CCn4c(cc5c4CC(C)(C)C5)C3=O)c2CO)cc(Nc2ccc(N3CCN(CCCCCCOCCOCC(=O)Nc4cccc5c4C(=O)N(C4CCC(=O)NC4=O)C5=O)CC3)cn2)c1=O (centres undefined) | 97.7 | 6.8 | 97.2 | 5.3 | –
